This is an account of results in ChEMBL document CHEMBL1153989, “Synthesis and antiviral activities of novel acylhydrazone derivatives targeting HIV-1 capsid protein” (Bioorg Med Chem Lett, 2009).

The test system of data set [1] is Simian immunodeficiency virus. Description: Antiviral activity against SIV-induced syncytium in human CEM174 cells assessed as inhibition of virus-induced cytopathogenicity after 5 days. Format: functional, organism-based. To be noted: CEM174, 120 h. Summed up:
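CEM174 cells at 1 × 10⁵ cells/mL, infected with 100 TCID₅₀ SIV per well, with serial compound dilutions; 5 days at 37 °C, 5% CO₂, humidified. Syncytium (giant cell) formation scored by microscope. EC₅₀ is the concentration giving 50% protection against SIV cytopathogenicity. Indinavir at 1 × 10⁻⁶ mol/L served as positive control.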

Data set [2] is described as follows: Cytotoxicity against uninfected human CEM174 cells after 5 days by MTT assay. The conditions noted are these: read-out: TC50. Format: cell-based. An outline of the steps:
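Uninfected CEM174 cells under the antiviral assay conditions (5 days, 37 °C, 5% CO₂, humidified) with compound dilutions. Proliferation read by MTT reduction. TC₅₀ is the concentration inhibiting proliferation by 50%.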
A general note: Tetrazolium dyes change colour on reduction, which living cells bring about.

Data set [3] in a line: Therapeutic index, TC50 for human CEM174 cells to EC50 for SIV-induced syncytium. Format: cell-based. The conditions noted are these: read-out: TI. An outline of the steps: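 Index calculated as TC₅₀ (MTT, uninfected CEM174, 5 days) divided by EC₅₀ (inhibition of SIV syncytium formation in CEM174 cells infected with 100 TCID₅₀ per well, 5 days, microscopic scoring).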
Data set [4] deals with Structural capsid protein (Human immunodeficiency virus 1) (UniProt Q76129). The data set can be described thus: Binding affinity to HIV1 capsid protein assessed as decrease in assembly rate by turbidity-based ultraviolet spectrophotometry (RVb= 59.2+/-0.3 milliOD/min).
Chain of Structural capsid protein (Human immunodeficiency virus 1) (Q76129 as listed by the source): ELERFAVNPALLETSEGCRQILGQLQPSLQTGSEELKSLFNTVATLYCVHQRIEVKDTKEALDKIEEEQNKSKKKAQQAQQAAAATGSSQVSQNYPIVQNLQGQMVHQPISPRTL
For data set [5] the target is unchanged. The data set can be described thus: Binding affinity to HIV1 capsid protein assessed as assembly rate at 10 uM by turbidity-based ultraviolet spectrophotometry.
The target is the same in data set [6]. The data set can be described thus: Binding affinity to HIV1 capsid protein assessed as assembly rate at 20 uM by turbidity-based ultraviolet spectrophotometry.
The target is the same in data set [7]. Description: Binding affinity to HIV1 capsid protein assessed as assembly rate at 40 uM by turbidity-based ultraviolet spectrophotometry.

A word on the EC50: it is the concentration that produces a half-maximal response. For the compound `COc1ccc(C(=O)N[C@@H](CO)C(=O)N/N=C/c2ccccc2)cc1`, the concentration giving a half-maximal response (EC50) in data set [1] came out at 0.6 µM. In data set [2], the CC50 at 120 h was determined as 45.6 µM. The selectivity ratio in data set [3] was determined as 76. Besides, the Activity (milli optical density/minute) in data set [4] stood at 21.7.

For `O=C(CNS(=O)(=O)c1ccc(Br)cc1)N/N=C/c1ccccc1`, the EC50 in data set [1] came out at 0.33 µM. The CC50 at 120 h in data set [2] worked out at 92.8 µM. For the same compound, in data set [3], the selectivity ratio turned out to be 284. For the same compound, in data set [4], the Activity (milli optical density/minute) is 22.5.

For `O=[N+]([O-])c1ccc(S(=O)(=O)N2CCC(c3ccccc3)=N2)cc1`, the EC50 in data set [1] turned out to be 0.52 µM. In data set [2], the CC50 at 120 h was greater than 100 µM. In data set [3], the selectivity ratio is greater than 192.

For `Cc1ccc(S(=O)(=O)N[C@@H](CO)C(=O)N/N=C/c2ccccc2)cc1`, the EC50 in data set [1] is 1.63 µM. Besides, the CC50 at 120 h in data set [2] came to 5.19 µM. In addition, the selectivity ratio in data set [3] was 3.2. Also, the Activity (milli optical density/minute) in data set [4] is 24.4.

For `COc1ccc(C(=O)N[C@@H](Cc2ccccc2)C(=O)N/N=C/c2ccccc2)cc1`, in data set [1], the EC50 came to 0.2 µM. Moreover, the CC50 at 120 h in data set [2] is greater than 100 µM. For the same compound, the selectivity ratio in data set [3] is greater than 500. Further, the Activity (milli optical density/minute) in data set [4] stood at 22.6.

With `C/C(=N\NC(=O)[C@H](Cc1ccccc1)NS(=O)(=O)c1ccc(C)cc1)c1cccc2ccccc12`, the EC50 in data set [1] is 0.4 µM. Further, in data set [2], the CC50 at 120 h worked out at 49.1 µM. Further, the selectivity ratio in data set [3] amounted to 123.

On to `O=C(N/N=C/c1ccccc1)c1ccc([N+](=O)[O-])cc1`, for which the EC50 in data set [1] is 5.59 µM. Moreover, the CC50 at 120 h in data set [2] came to 29.6 µM. Besides, the selectivity ratio in data set [3] is 5.3.

Turning to `Cc1ccc(S(=O)(=O)N/N=C/c2ccccc2)cc1`, the half-maximal effective concentration (EC50) in data set [1] was 0.36 µM. Also, the CC50 at 120 h in data set [2] came to 31.7 µM. In addition, the selectivity ratio in data set [3] came to 88.1.

`O=C(N/N=C/c1ccccc1)[C@H](CO)NS(=O)(=O)c1ccc(Br)cc1`: in data set [1], the EC50 came out at 36 µM. For the same compound, the CC50 at 120 h in data set [2] turned out to be 80.2 µM. Besides, the selectivity ratio in data set [3] came out at 2.2.

`O=C(N[C@@H](CO)C(=O)N/N=C/c1ccccc1)c1ccc([N+](=O)[O-])cc1`: in data set [1], the EC50 amounted to 2 µM. In addition, the CC50 at 120 h in data set [2] is greater than 100 µM. The selectivity ratio in data set [3] is greater than 50.

Take `O=S(=O)(N/N=C/c1ccccc1)c1ccc(Br)cc1`: the EC50 in data set [1] turned out to be 0.95 µM. For the same compound, the CC50 at 120 h in data set [2] is greater than 100 µM. The selectivity ratio in data set [3] was greater than 105.

On to `Cc1ccc(S(=O)(=O)N[C@@H](Cc2ccccc2)C(=O)N/N=C/c2ccc3c(c2)OCO3)cc1`, for which the EC50 in data set [1] was 0.17 µM. Further, the CC50 at 120 h in data set [2] was greater than 100 µM. The selectivity ratio in data set [3] is greater than 588. Also, the Activity (milli optical density/minute) in data set [4] was found to be 7.9; in data set [5], 13.2; in data set [6] it was 7.4; in data set [7], 2.5.

As for `CC(=O)Nc1ccc(S(=O)(=O)N[C@@H](Cc2ccccc2)C(=O)N/N=C/c2ccccc2)cc1`, the EC50 in data set [1] is 0.47 µM. Besides, in data set [2], the CC50 at 120 h was greater than 100 µM. In data set [3], the selectivity ratio is greater than 213. For the same compound, in data set [4], the Activity (milli optical density/minute) was determined as 20.8.

On to `CC(=O)Nc1ccc(S(=O)(=O)NCC(=O)N/N=C/c2ccccc2)cc1`, for which, in data set [1], the EC50 turned out to be 15.1 µM. In data set [2], the CC50 at 120 h was greater than 100 µM. In addition, the selectivity ratio in data set [3] was greater than 6.6.

On to `Cc1ccc(S(=O)(=O)N[C@@H](Cc2ccccc2)C(=O)NN=C2CCCCC2)cc1`, for which, in data set [1], the EC50 was 0.89 µM. For the same compound, the CC50 at 120 h in data set [2] was 78.3 µM. Further, the selectivity ratio in data set [3] was 87.6.

Consider `Cc1ccc(S(=O)(=O)N[C@@H](Cc2ccccc2)C(=O)N/N=C/c2ccc(Cl)cc2)cc1`, for which the 50% effective concentration (EC50) in data set [1] stood at 2.8 µM. Also, in data set [2], the CC50 at 120 h amounted to 9.4 µM. For the same compound, in data set [3], the selectivity ratio stood at 3.4.

On to `C/C(=N\NC(=O)[C@H](Cc1ccccc1)NS(=O)(=O)c1ccc(C)cc1)c1ccccc1`, for which the concentration for a half-maximal effect (EC50) in data set [1] was found to be 0.3 µM. Also, the CC50 at 120 h in data set [2] came to 21.2 µM. The selectivity ratio in data set [3] came out at 70.7.

As to `O=C(N[C@@H](Cc1ccccc1)C(=O)N/N=C/c1ccccc1)c1ccc([N+](=O)[O-])cc1`, the concentration giving a half-maximal response (EC50) in data set [1] came to 3 µM. Also, the CC50 at 120 h in data set [2] is 18.7 µM. The selectivity ratio in data set [3] was 6.2.

In the case of `Cc1ccc(NC(=O)NCCSCc2ccc(CN(C)C)o2)cc1Cl`, the Activity (milli optical density/minute) in data set [4] was determined as 33.4.

`CC(=O)Nc1ccc(S(=O)(=O)N/N=C/c2ccccc2)cc1`: in data set [1], the half-maximal effective concentration (EC50) came to 0.65 µM. Moreover, the CC50 at 120 h in data set [2] is 40 µM. Also, the selectivity ratio in data set [3] was 61.5.

For `Cc1ccc(S(=O)(=O)NCC(=O)N/N=C/c2ccccc2)cc1`, the EC50 in data set [1] amounted to 1.5 µM. Further, the CC50 at 120 h in data set [2] is 83.5 µM. The selectivity ratio in data set [3] amounted to 55.7. In addition, in data set [4], the Activity (milli optical density/minute) was 23.1.

Turning to `O=C(CNC(=O)c1ccc([N+](=O)[O-])cc1)N/N=C/c1ccccc1`, in data set [1], the concentration giving a half-maximal response (EC50) stood at 1.03 µM. Further, the CC50 at 120 h in data set [2] was greater than 100 µM. Besides, the selectivity ratio in data set [3] is greater than 97.1.

Take `COc1ccc(C(=O)N/N=C/c2ccccc2)cc1`: in data set [1], the EC50 came out at 31.1 µM. The CC50 at 120 h in data set [2] is greater than 100 µM. In addition, the selectivity ratio in data set [3] is greater than 3.22.

For the compound `Cc1ccc(S(=O)(=O)N[C@@H](Cc2ccccc2)C(=O)N/N=C/c2ccc(Br)cc2)cc1`, the EC50 in data set [1] amounted to 5.49 µM. In data set [2], the CC50 at 120 h came to 82.5 µM. The selectivity ratio in data set [3] turned out to be 15.

For `Cc1ccc(S(=O)(=O)N[C@@H](Cc2ccccc2)C(=O)N/N=C/c2ccccc2F)cc1`, the EC50 in data set [1] was found to be 4.45 µM. The CC50 at 120 h in data set [2] was greater than 100 µM. Further, in data set [3], the selectivity ratio was greater than 22.5.

On to `Cc1ccc(S(=O)(=O)N[C@@H](Cc2ccccc2)C(=O)N/N=C/c2ccc([N+](=O)[O-])cc2)cc1`, for which the EC50 in data set [1] stood at 6.64 µM. Also, the CC50 at 120 h in data set [2] was determined as 9.8 µM. In addition, the selectivity ratio in data set [3] stood at 1.5. In data set [4], the Activity (milli optical density/minute) turned out to be 31.9.

Turning to `O=S(=O)(c1ccc(Br)cc1)N1CCC(c2ccccc2)=N1`, in data set [1], the EC50 stood at 0.1 µM. In addition, the CC50 at 120 h in data set [2] stood at 38.2 µM. Further, the selectivity ratio in data set [3] turned out to be 382. The Activity (milli optical density/minute) in data set [4] is 17.3.

In the case of `Cc1ccc(S(=O)(=O)N[C@@H](Cc2ccccc2)C(=O)NN=C(c2ccccc2)c2ccccc2)cc1`, in data set [1], the EC50 worked out at 0.27 µM. Besides, in data set [2], the CC50 at 120 h is greater than 100 µM. In addition, the selectivity ratio in data set [3] was greater than 365.

Consider `O=C(N/N=C/c1ccccc1)[C@H](Cc1ccccc1)NS(=O)(=O)c1ccc(Br)cc1`, for which the EC50 in data set [1] turned out to be 15.3 µM. Further, the CC50 at 120 h in data set [2] is greater than 100 µM. For the same compound, the selectivity ratio in data set [3] is greater than 6.5.

Consider `CC(=O)Nc1ccc(S(=O)(=O)N[C@@H](CO)C(=O)N/N=C/c2ccccc2)cc1`, for which the EC50 in data set [1] is 1.32 µM. Besides, in data set [2], the CC50 at 120 h was greater than 100 µM. Besides, the selectivity ratio in data set [3] was greater than 75.8.

Consider `Cc1ccc(S(=O)(=O)N[C@@H](Cc2ccccc2)C(=O)N/N=C/c2ccco2)cc1`, for which, in data set [1], the EC50 was found to be 2.46 µM. Moreover, the CC50 at 120 h in data set [2] was 99.8 µM. In addition, the selectivity ratio in data set [3] was determined as 40.6.

Turning to `COc1cc(/C=N/NC(=O)[C@H](Cc2ccccc2)NS(=O)(=O)c2ccc(C)cc2)ccc1O`, the EC50 in data set [1] is 0.21 µM. For the same compound, the CC50 at 120 h in data set [2] is greater than 100 µM. Moreover, the selectivity ratio in data set [3] is greater than 476. The Activity (milli optical density/minute) in data set [4] came to 10.6; in data set [5], 14; in data set [6], 10.9; in data set [7], 7.7.

On to `COc1ccc(C(=O)NCC(=O)N/N=C/c2ccccc2)cc1`, for which the concentration for a half-maximal effect (EC50) in data set [1] worked out at 2 µM. Besides, the CC50 at 120 h in data set [2] was determined as 63.8 µM. Also, in data set [3], the selectivity ratio came out at 31.9. Moreover, the Activity (milli optical density/minute) in data set [4] turned out to be 43.5.

On to `Cc1ccc(S(=O)(=O)N[C@@H](Cc2ccccc2)C(=O)N/N=C/c2ccccc2)cc1`, for which, in data set [1], the 50% effective concentration (EC50) was 0.4 µM. Further, the CC50 at 120 h in data set [2] came out at 50 µM. The selectivity ratio in data set [3] was 125. Further, the Activity (milli optical density/minute) in data set [4] worked out at 18.9.

Take `Cc1ccc(/C=N/NC(=O)[C@H](Cc2ccccc2)NS(=O)(=O)c2ccc(C)cc2)cc1`: the EC50 in data set [1] was 9.93 µM. For the same compound, the CC50 at 120 h in data set [2] is greater than 100 µM. Moreover, the selectivity ratio in data set [3] was greater than 10.1. The Activity (milli optical density/minute) in data set [4] was 46.
